STEP block – STEP (human) phosphatase inhibition | inhibition, % at 20 µM | P54829 | 360,000 tested, 0.25% active | recombinant STEP, OMFP fluorogenic substrate, fluorescence;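 active = inhibition at 20 µM, scaled per plate between control wells, above about 37%, limit read from the data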
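Also added – OMFP at 25 µM · Test system – STEP tyrosine phosphatase · Technique – FITC-channel fluorescence of OMFP product · Schedule – 20 min at room temperature, dark · Evaluation – control-normalized % inhibition with plate pattern correction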
LMPTP inh – blocks human LMPTP phosphatase. P24666. recombinant LMPTP-A, OMFP fluorogenic substrate, fluorescence intensity. inhibition, % at 20 µM. 360,000 tested, 0.22% active. AID 651560;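 active = compounds that cut the enzyme signal by at least half of the control window in the single-dose screen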
Target sequence (P24666 whole entry, looked up): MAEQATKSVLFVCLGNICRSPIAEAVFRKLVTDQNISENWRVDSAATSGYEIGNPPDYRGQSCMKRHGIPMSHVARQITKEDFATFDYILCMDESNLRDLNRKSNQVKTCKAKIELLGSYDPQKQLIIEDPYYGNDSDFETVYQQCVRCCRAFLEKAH
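Material: LMPTP-A; amount: 0.625 nM enzyme; doses: single 20 µM dose; times: reaction 50 min, room temperature, dark; technique: fluorescence intensity of OMFP turnover product; benchmarks: no-enzyme and uninhibited controls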
Rpn11 block – Rpn11 (human) deubiquitinase inhibition. O00487. human 26S proteasome, Ub4-pepOG fluorescence polarization; 20S core pre-blocked with epoxomicin. inhibition, % at 20 µM. 360,000 tested, 0.59% active. AID 588493;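 active = inhibition at 20 µM, scaled to each plate's controls, above about 33%, limit read from the data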
Target sequence (O00487 whole entry, looked up): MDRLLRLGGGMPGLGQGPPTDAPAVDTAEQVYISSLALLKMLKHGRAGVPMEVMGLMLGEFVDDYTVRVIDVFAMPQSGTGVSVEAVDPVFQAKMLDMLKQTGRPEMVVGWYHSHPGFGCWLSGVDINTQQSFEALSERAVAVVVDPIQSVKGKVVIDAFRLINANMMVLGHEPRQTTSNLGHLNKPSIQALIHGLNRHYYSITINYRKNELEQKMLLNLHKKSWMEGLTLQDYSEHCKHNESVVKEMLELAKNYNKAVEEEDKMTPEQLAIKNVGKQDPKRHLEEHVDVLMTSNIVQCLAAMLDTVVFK
DNMT1 block – blocks human DNA methyltransferase DNMT1 | P26358 | DNMT1 molecular beacon, Hinp1I cleavage, fluorescence | inhibition (reported as % activation of signal), % at 10 µM | 360,000 tested, 0.83% active; in the data active = inhibition above about 50%
Scp-1 inhibitor – blocks human Scp-1 phosphatase activity; 340,000 tested, 0.88% active; inhibition, % at 20 µM; Q9GZU7; Recombinant Scp1, phosphopeptide, malachite green phosphate absorbance;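 active = inhibition above about 50% at 20 µM, limit read from the data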
Target sequence (Q9GZU7 76-261 limits assumed): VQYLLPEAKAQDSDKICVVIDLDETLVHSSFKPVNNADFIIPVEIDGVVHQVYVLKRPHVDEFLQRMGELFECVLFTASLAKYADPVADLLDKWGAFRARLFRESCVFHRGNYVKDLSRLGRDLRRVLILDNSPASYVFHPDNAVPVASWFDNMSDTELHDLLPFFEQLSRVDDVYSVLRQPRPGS
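Test system: SCP-1 phosphatase catalytic domain, residues 76-261; measured by: colorimetric phosphate reagent with accelerator and stabiliser, absorbance at 630 nm; timing: enzyme reaction 45 min at room temperature, colour 5 min, stabilisation 30 min; also added: Phosphorylated 17-residue peptide substrate; compound dosing: one concentration, 20 µM, with 1.0% DMSO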
SUMO1 PPI mod – SUMO1-SIM interaction modulation. P63165. 360,000 tested, 0.33% active. inhibition, % at 20 µM. AID 602429. SUMO1 binding to a labelled peptide, TR-FRET, 1 h; in the data active = inhibition above about 37%
Scp-1 conf – Scp-1 (human) inhibition, single-dose confirmed | 2,500 tested, 61% active | recombinant SCP-1 catalytic domain, phosphate release, malachite green absorbance | shares compounds with Scp-1 inhibitor | inhibition, % at 20 µM
MG interference – colorimetric interference in Scp-1 counter-screen; 2,500 tested, under 10 active; shares compounds with Scp-1 inhibitor; apparent inhibition (interference), % at 20 µM; Colorimetric interference counterscreen, malachite green absorbance 630 nm;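 also: compounds added after enzyme reaction finished so only phosphate colour detection is probed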
Scp-1 Tm shift – binds human Scp-1, shifting its melting temperature; shares compounds with Scp-1 inhibitor; Recombinant SCP1, Sypro Orange thermal shift Tm; thermal shift relative to vanadate control, % at 40 µM; 1,500 tested, 25% active; AID 540329;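 active = substances whose mean melting-temperature shift, as a percentage of the reference inhibitor's shift, reaches about 5.3%, limit read from the data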
Large screens that a line does not name were inactive (follow-up assays come after a bar, where shown); ! = not active in a repeat. Rows were chosen to be rich in hits. Some 2.3% of all compounds tested hit in one or more screens of this group.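 The calls were made as follows, unless noted: active = inhibition of at least 30% at 20 µM; inactive = the rest.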

Cc1cccc(NC(=O)CN2C(=O)N/C(=C\c3ccccc3OCc3ccc(C(=O)O)cc3)C2=O)c1	Scp-1 inhibitor 85.5 | Scp-1 conf 73.7 | MG interference inactive | Scp-1 Tm shift inactive
Cc1ccc(CCNC(=O)CCNS(=O)(=O)c2ccc3c(c2)oc(=O)n3C)cc1	none | Scp-1 conf inactive | MG interference inactive
COC(=O)c1ccc(-n2c(C)cc(-c3csc(NC(=O)c4ccc(S(=O)(=O)N(C)C)cc4)n3)c2C)cc1	none
Cc1c(CCC(=O)O)c(=O)oc2cc(OCc3ccccc3Br)ccc12	Scp-1 inhibitor 83 | Scp-1 conf 76 | MG interference inactive | Scp-1 Tm shift inactive
CCCn1c(SCC(=O)N2CCc3ccccc32)n[nH]c1=O	none
CCN1CCN(c2c(Cl)cccc2NC(=O)c2cc3ccccc3o2)CC1	none
Cc1ccc(S(=O)(=O)N2CCN(C(=O)CN3CCCSc4ccccc43)CC2)cc1	none
CCN(CC)S(=O)(=O)c1cccc(NC(=O)COc2ccc(C#N)cc2OC)c1	none
C[n+]1ccc(C(=O)N/N=C/c2ccco2)cc1	Scp-1 inhibitor 60 | Scp-1 conf inactive | MG interference inactive
CCOc1ccccc1NC(=O)Nc1cc(S(=O)(=O)N(C)C)ccc1C	Scp-1 inhibitor 72.7 | Scp-1 conf inactive | MG interference inactive
O=C(OCc1cc(=O)n2ccsc2n1)c1ccccc1O	Scp-1 inhibitor 53 | Scp-1 conf inactive | MG interference inactive
CC(=O)Nc1cc(NC(C)=O)cc(C(=O)N2CCCC3CCCCC32)c1 (configuration not stated)	Scp-1 inhibitor 61.0 | Scp-1 conf 53.8 | MG interference inactive | Scp-1 Tm shift 5.7
COc1ccccc1N1CCN(C(=O)c2oc3c(c2C)C(=O)CC(C)(C)C3)CC1	none
Cc1ccc2c(=O)cc(C(=O)NCCc3ccc(S(N)(=O)=O)cc3)oc2c1	Scp-1 inhibitor 95 | Scp-1 conf 70 | MG interference inactive | Scp-1 Tm shift inactive
CCCCN(C(=O)Cc1ccc(S(=O)(=O)N2CCOCC2)s1)c1c(N)n(CC(C)C)c(=O)[nH]c1=O	none
C=CCNC(=O)c1ccc(C2SCC(=O)N2Cc2ccco2)cc1 (configuration not stated)	Scp-1 inhibitor 68.8 | Scp-1 conf 52.8 | MG interference inactive | Scp-1 Tm shift inactive
O=C(O)c1ccccc1CC(CCc1ccccc1)C(=O)O (configuration not stated)	none
CSc1ccc(CC(=O)N2CCC(n3nccc3NC(=O)C3CC3)CC2)cc1	none
Cc1ccc(S(=O)(=O)N2[C@@H](c3ccc(Br)cc3)C(C(=O)O)=CC[C@H]2c2cccc(Cl)c2)cc1	none
Cc1ccc(NC(=O)C2CCCN2C(=O)c2cccs2)c(C)c1 (configuration not stated)	none
Cc1ccc(NC(=O)CN2CC(C)SC2=NC2CCCCC2)cc1 (configuration not stated)	Scp-1 inhibitor 79! | Scp-1 conf inactive | MG interference inactive
OCC[C@@H]1C[C@H](O)[C@@H](O)[C@]2(OCCc3cc(C(F)(F)F)ccc32)O1	none (no result: Scp-1 inhibitor)
CCN(CC)S(=O)(=O)c1cccc(C(=O)NC(C(=O)NC2=NCCS2)C(C)C)c1 (configuration not stated)	none
O=C(N/N=C/c1ccco1)c1cccc(N2Cc3ccccc3C2)c1	DNMT1 block 80, Scp-1 inhibitor 79 | Scp-1 conf 46 | MG interference inactive | Scp-1 Tm shift 11
C[C@H](CO)N1C[C@H](C)[C@@H](CN(C)C(=O)Nc2ccccc2)Oc2c(NC(=O)c3ccncc3)cccc2C1=O	Scp-1 inhibitor 88.3 | Scp-1 conf inactive | MG interference inactive
Cn1c(=O)c2c(ncn2CC(=O)N2CCN(S(=O)(=O)c3ccc(Cl)cc3)CC2)n(C)c1=O	Scp-1 inhibitor 64 | Scp-1 conf inactive | MG interference inactive
Cc1cc(OC(C)C(=O)NCC2CCC(C(=O)O)CC2)c2c(C)cc(=O)oc2c1 (configuration not stated)	none
O=C1Nc2ccccc2/C1=N/N=C/c1ccc(-c2ccc([N+](=O)[O-])cc2)o1	Scp-1 inhibitor 75.1 | Scp-1 conf 36.3 | MG interference inactive | Scp-1 Tm shift 5.6
COc1ccc(S(=O)(=O)NCCSC(C)(C)C)c(Cl)c1Cl	Scp-1 inhibitor 60 | Scp-1 conf 34 | MG interference inactive | Scp-1 Tm shift inactive
C[C@H](CO)N1C[C@H](C)[C@@H](CN(C)C(=O)Nc2ccc(C(F)(F)F)cc2)Oc2c(NC(=O)c3ccncc3)cccc2C1=O	Scp-1 inhibitor 88.3 | Scp-1 conf inactive | MG interference inactive
COc1ccc(NC(=O)c2ccc3c(c2)CCN3S(=O)(=O)c2ccccc2)c(OC)c1	Scp-1 inhibitor 60.5 | Scp-1 conf inactive | MG interference inactive
CC/C(=N\Nc1ccc([N+](=O)[O-])cc1)c1ccccc1	none (not shown: Rpn11 block)
CC(C)(C)OC(=O)N1CCC(C(=O)Nc2ccc3c(c2)CCC3)CC1	none
Cc1c(C(=O)NCCSCc2cccc(C(F)(F)F)c2)cnn1-c1ccc(Cl)cc1	none
NC(=O)C[n+]1cccc(C(=O)Nc2ccccc2)c1	Scp-1 inhibitor 90 | Scp-1 conf inactive | MG interference inactive
Clc1cccc(Cl)c1CSc1nnc([C@@H]2CCCN2)o1	none
Cn1c(=O)cc(SCC(=O)NCc2ccc(F)cc2)c2ccccc21	none | Scp-1 conf inactive | MG interference inactive
O=C(COC(=O)c1nc(Cl)ccc1Cl)NCc1ccc(Cl)cc1	none
N#CC1(NC(=O)COc2ccccc2[N+](=O)[O-])CCCCC1	Scp-1 inhibitor 52 | Scp-1 conf 73 | MG interference inactive | Scp-1 Tm shift inactive
C=CCN1C(=O)C(=O)N(CC(=O)NCC(=O)Nc2ccc(F)c(F)c2F)C1=O	none | Scp-1 conf inactive | MG interference inactive
O=C(COC(=O)CCCC1=NS(=O)(=O)c2ccccc2N1)Nc1ccc(Br)cc1	Scp-1 inhibitor 51 | Scp-1 conf inactive | MG interference inactive
C=CCN(c1ccccc1)S(=O)(=O)c1cccc(C(=O)NCC2CCCO2)c1 (configuration not stated)	none
CN(C)c1ccc2nc3ccc(=[N+](C)C)cc-3sc2c1	none
Cc1cc(C=O)c(C)n1-c1cccc(C(=O)O)c1	Scp-1 inhibitor 53 | Scp-1 conf 52 | MG interference inactive | Scp-1 Tm shift inactive
Nc1ccc(-c2nc3ccc(N)cc3[nH]2)cc1	none
COc1ccc(CNC(=O)COC(=O)c2ccc(Br)o2)cc1	none

Source: PubChem BioAssay (Sanford-Burnham Center for Chemical Genomics)
